Assay results: ChEMBL document CHEMBL5058577, “EUbOPEN Chemogenomics Library 2 (Multiplex)” (2022)

System: HEK-293T
Assay: Multiplex assay against HEK293T
Type: toxicity, cell-based
Conditions: human
Summary of the method: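 Four dyes were applied at seeding to live cells: Hoechst33342, BioTracker Green Microtubule Cytoskeleton Dye, MitoTracker Red and Annexin V Alexa Fluor 680. Imaging after compound addition used a CQ1 microscope at 37°C and 5% CO2. CellPathfinder machine-learning gating then sorted cells into Hoechst high-intensity objects or normal cells, normal cells into healthy, pyknosed or fragmented nuclei, and pyknosed cells into mitotic or apoptotic, with tubulin, mitochondrial-mass and membrane-permeability phenotypes given as per cents of healthy-nucleus cells.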

[1] = 12 h, 1 µM, compound concentration 1 uM, replicate 1
[2] = 12 h, 1 µM, compound concentration 1 uM, replicate 2
[3] = 12 h, 10 µM, compound concentration 10 uM, replicate 1
[4] = 12 h, 10 µM, compound concentration 10 uM, replicate 2
[5] = 24 h, 1 µM, compound concentration 1 uM, replicate 1
[6] = 24 h, 1 µM, compound concentration 1 uM, replicate 2
[7] = 24 h, 10 µM, compound concentration 10 uM, replicate 1
[8] = 24 h, 10 µM, compound concentration 10 uM, replicate 2
[9] = 48 h, 1 µM, compound concentration 1 uM, replicate 1
[10] = 48 h, 1 µM, compound concentration 1 uM, replicate 2
[11] = 48 h, 10 µM, compound concentration 10 uM, replicate 1
[12] = 48 h, 10 µM, compound concentration 10 uM, replicate 2

C[C@H]1[C@H]2CC[C@H]3[C@@H]4CC=C5C[C@@H](N(C)C)CC[C@]5(C)[C@H]4CC[C@]23CN1C [CONESSINE]
Population Apoptotic (%) [1]: 35%
Population Fragmented Nuclei (%) [1]: 5%
Population Healthy Nuclei (%) [1]: 78%
Population Hoechst High Intensity Objects (%) [1]: 6%
Population Membrane Permeable-Phenotype (%) [1]: 0%
Population Mitochondria Different-Phenotype (%) [1]: 39%
Population Mitotic Cells (%) [1]: 65%
Population Normal (%) [1]: 93%
Population Pyknosed Nuclei (%) [1]: 16%
Population Tubulin-Different-Phenotype (%) [1]: 26%
Total Cell Count [1]: 400
Population Apoptotic (%) [2]: 48%
Population Fragmented Nuclei (%) [2]: 4%
Population Healthy Nuclei (%) [2]: 85%
Population Hoechst High Intensity Objects (%) [2]: 8%
Population Mitochondria Different-Phenotype (%) [2]: 58%
Population Mitotic Cells (%) [2]: 51%
Population Normal (%) [2]: 91%
Population Pyknosed Nuclei (%) [2]: 10%
Population Tubulin-Different-Phenotype (%) [2]: 22%
Total Cell Count [2]: 356
Population Apoptotic (%) [3]: 35%
Population Fragmented Nuclei (%) [3]: 6%
Population Healthy Nuclei (%) [3]: 77%
Population Hoechst High Intensity Objects (%) [3]: 6%
Population Membrane Permeable-Phenotype (%) [3]: 1%
Population Mitochondria Different-Phenotype (%) [3]: 56%
Population Mitotic Cells (%) [3]: 65%
Population Normal (%) [3]: 93%
Population Pyknosed Nuclei (%) [3]: 15%
Population Tubulin-Different-Phenotype (%) [3]: 38%
Total Cell Count [3]: 419
Population Apoptotic (%) [4]: 59%
Population Fragmented Nuclei (%) [4]: 7%
Population Healthy Nuclei (%) [4]: 78%
Population Hoechst High Intensity Objects (%) [4]: 9%
Population Membrane Permeable-Phenotype (%) [4]: 0%
Population Mitochondria Different-Phenotype (%) [4]: 62%
Population Mitotic Cells (%) [4]: 40%
Population Normal (%) [4]: 90%
Population Pyknosed Nuclei (%) [4]: 14%
Population Tubulin-Different-Phenotype (%) [4]: 30%
Total Cell Count [4]: 384
Population Apoptotic (%) [5]: 26%
Population Fragmented Nuclei (%) [5]: 9%
Population Healthy Nuclei (%) [5]: 80%
Population Hoechst High Intensity Objects (%) [5]: 5%
Population Membrane Permeable-Phenotype (%) [5]: 1%
Population Mitochondria Different-Phenotype (%) [5]: 22%
Population Mitotic Cells (%) [5]: 73%
Population Normal (%) [5]: 94%
Population Pyknosed Nuclei (%) [5]: 10%
Population Tubulin-Different-Phenotype (%) [5]: 17%
Total Cell Count [5]: 514
Population Apoptotic (%) [6]: 25%
Population Fragmented Nuclei (%) [6]: 8%
Population Healthy Nuclei (%) [6]: 81%
Population Hoechst High Intensity Objects (%) [6]: 4%
Population Membrane Permeable-Phenotype (%) [6]: 0%
Population Mitochondria Different-Phenotype (%) [6]: 34%
Population Mitotic Cells (%) [6]: 75%
Population Normal (%) [6]: 95%
Population Tubulin-Different-Phenotype (%) [6]: 16%
Total Cell Count [6]: 484
Population Apoptotic (%) [7]: 27%
Population Fragmented Nuclei (%) [7]: 9%
Population Healthy Nuclei (%) [7]: 79%
Population Hoechst High Intensity Objects (%) [7]: 6%
Population Membrane Permeable-Phenotype (%) [7]: 1%
Population Mitochondria Different-Phenotype (%) [7]: 38%
Population Mitotic Cells (%) [7]: 72%
Population Normal (%) [7]: 93%
Population Pyknosed Nuclei (%) [7]: 11%
Population Tubulin-Different-Phenotype (%) [7]: 28%
Total Cell Count [7]: 572
Population Apoptotic (%) [8]: 47%
Population Healthy Nuclei (%) [8]: 82%
Population Hoechst High Intensity Objects (%) [8]: 9%
Population Membrane Permeable-Phenotype (%) [8]: 0%
Population Mitochondria Different-Phenotype (%) [8]: 43%
Population Mitotic Cells (%) [8]: 52%
Population Normal (%) [8]: 90%
Population Pyknosed Nuclei (%) [8]: 7%
Population Tubulin-Different-Phenotype (%) [8]: 24%
Total Cell Count [8]: 474
Population Apoptotic (%) [9]: 30%
Population Fragmented Nuclei (%) [9]: 9%
Population Healthy Nuclei (%) [9]: 82%
Population Hoechst High Intensity Objects (%) [9]: 2%
Population Membrane Permeable-Phenotype (%) [9]: 1%
Population Mitochondria Different-Phenotype (%) [9]: 18%
Population Mitotic Cells (%) [9]: 69%
Population Normal (%) [9]: 97%
Population Pyknosed Nuclei (%) [9]: 7%
Population Tubulin-Different-Phenotype (%) [9]: 12%
Total Cell Count [9]: 735
Population Apoptotic (%) [10]: 36%
Population Fragmented Nuclei (%) [10]: 10%
Population Healthy Nuclei (%) [10]: 83%
Population Hoechst High Intensity Objects (%) [10]: 4%
Population Mitochondria Different-Phenotype (%) [10]: 20%
Population Mitotic Cells (%) [10]: 63%
Population Normal (%) [10]: 95%
Population Pyknosed Nuclei (%) [10]: 5%
Population Tubulin-Different-Phenotype (%) [10]: 11%
Total Cell Count [10]: 630
Population Apoptotic (%) [11]: 27%
Population Fragmented Nuclei (%) [11]: 14%
Population Healthy Nuclei (%) [11]: 78%
Population Hoechst High Intensity Objects (%) [11]: 4%
Population Membrane Permeable-Phenotype (%) [11]: 1%
Population Mitochondria Different-Phenotype (%) [11]: 23%
Population Mitotic Cells (%) [11]: 72%
Population Normal (%) [11]: 95%
Population Pyknosed Nuclei (%) [11]: 6%
Population Tubulin-Different-Phenotype (%) [11]: 15%
Total Cell Count [11]: 767
Population Apoptotic (%) [12]: 36%
Population Fragmented Nuclei (%) [12]: 10%
Population Healthy Nuclei (%) [12]: 81%
Population Hoechst High Intensity Objects (%) [12]: 5%
Population Membrane Permeable-Phenotype (%) [12]: 0%
Population Mitochondria Different-Phenotype (%) [12]: 32%
Population Mitotic Cells (%) [12]: 63%
Population Normal (%) [12]: 94%
Population Pyknosed Nuclei (%) [12]: 7%
Population Tubulin-Different-Phenotype (%) [12]: 17%
Total Cell Count [12]: 618

CC1(COc2ccc3c(c2)ncn3-c2ccc3cccc(N4CCC(N)CC4)c3n2)COC1 [CRENOLANIB]
Population Apoptotic (%) [1]: 58%
Population Fragmented Nuclei (%) [1]: 14%
Population Healthy Nuclei (%) [1]: 79%
Population Hoechst High Intensity Objects (%) [1]: 3%
Population Membrane Permeable-Phenotype (%) [1]: 2%
Population Mitochondria Different-Phenotype (%) [1]: 23%
Population Mitotic Cells (%) [1]: 41%
Population Normal (%) [1]: 96%
Population Pyknosed Nuclei (%) [1]: 6%
Population Tubulin-Different-Phenotype (%) [1]: 46%
Total Cell Count [1]: 412
Population Apoptotic (%) [2]: 34%
Population Fragmented Nuclei (%) [2]: 10%
Population Healthy Nuclei (%) [2]: 80%
Population Hoechst High Intensity Objects (%) [2]: 6%
Population Membrane Permeable-Phenotype (%) [2]: 1%
Population Mitochondria Different-Phenotype (%) [2]: 51%
Population Mitotic Cells (%) [2]: 65%
Population Normal (%) [2]: 93%
Population Pyknosed Nuclei (%) [2]: 8%
Population Tubulin-Different-Phenotype (%) [2]: 51%
Total Cell Count [2]: 332
Population Apoptotic (%) [3]: 69%
Population Fragmented Nuclei (%) [3]: 67%
Population Healthy Nuclei (%) [3]: 13%
Population Hoechst High Intensity Objects (%) [3]: 67%
Population Membrane Permeable-Phenotype (%) [3]: 0%
Population Mitochondria Different-Phenotype (%) [3]: 84%
Population Mitotic Cells (%) [3]: 30%
Population Normal (%) [3]: 32%
Population Pyknosed Nuclei (%) [3]: 18%
Population Tubulin-Different-Phenotype (%) [3]: 68%
Total Cell Count [3]: 423
Population Apoptotic (%) [4]: 55%
Population Fragmented Nuclei (%) [4]: 64%
Population Healthy Nuclei (%) [4]: 17%
Population Hoechst High Intensity Objects (%) [4]: 69%
Population Mitochondria Different-Phenotype (%) [4]: 90%
Population Mitotic Cells (%) [4]: 45%
Population Normal (%) [4]: 30%
Population Pyknosed Nuclei (%) [4]: 17%
Population Tubulin-Different-Phenotype (%) [4]: 50%
Total Cell Count [4]: 376
Population Apoptotic (%) [5]: 29%
Population Fragmented Nuclei (%) [5]: 20%
Population Healthy Nuclei (%) [5]: 66%
Population Hoechst High Intensity Objects (%) [5]: 2%
Population Membrane Permeable-Phenotype (%) [5]: 2%
Population Mitochondria Different-Phenotype (%) [5]: 22%
Population Mitotic Cells (%) [5]: 70%
Population Normal (%) [5]: 97%
Population Pyknosed Nuclei (%) [5]: 12%
Population Tubulin-Different-Phenotype (%) [5]: 23%
Total Cell Count [5]: 547
Population Apoptotic (%) [6]: 45%
Population Fragmented Nuclei (%) [6]: 15%
Population Healthy Nuclei (%) [6]: 73%
Population Hoechst High Intensity Objects (%) [6]: 6%
Population Membrane Permeable-Phenotype (%) [6]: 1%
Population Mitochondria Different-Phenotype (%) [6]: 33%
Population Mitotic Cells (%) [6]: 54%
Population Normal (%) [6]: 93%
Population Pyknosed Nuclei (%) [6]: 11%
Population Tubulin-Different-Phenotype (%) [6]: 35%
Total Cell Count [6]: 415
Population Apoptotic (%) [7]: 72%
Population Fragmented Nuclei (%) [7]: 60%
Population Healthy Nuclei (%) [7]: 16%
Population Hoechst High Intensity Objects (%) [7]: 56%
Population Membrane Permeable-Phenotype (%) [7]: 0%
Population Mitochondria Different-Phenotype (%) [7]: 89%
Population Mitotic Cells (%) [7]: 27%
Population Normal (%) [7]: 43%
Population Pyknosed Nuclei (%) [7]: 23%
Population Tubulin-Different-Phenotype (%) [7]: 92%
Total Cell Count [7]: 394
Population Fragmented Nuclei (%) [8]: 69%
Population Healthy Nuclei (%) [8]: 15%
Population Hoechst High Intensity Objects (%) [8]: 63%
Population Mitochondria Different-Phenotype (%) [8]: 94%
Population Normal (%) [8]: 36%
Population Pyknosed Nuclei (%) [8]: 14%
Population Tubulin-Different-Phenotype (%) [8]: 73%
Total Cell Count [8]: 334
Population Apoptotic (%) [9]: 29%
Population Fragmented Nuclei (%) [9]: 19%
Population Healthy Nuclei (%) [9]: 72%
Population Hoechst High Intensity Objects (%) [9]: 1%
Population Membrane Permeable-Phenotype (%) [9]: 1%
Population Mitochondria Different-Phenotype (%) [9]: 17%
Population Mitotic Cells (%) [9]: 70%
Population Normal (%) [9]: 98%
Population Pyknosed Nuclei (%) [9]: 7%
Population Tubulin-Different-Phenotype (%) [9]: 10%
Total Cell Count [9]: 844
Population Apoptotic (%) [10]: 47%
Population Fragmented Nuclei (%) [10]: 23%
Population Healthy Nuclei (%) [10]: 70%
Population Mitochondria Different-Phenotype (%) [10]: 21%
Population Mitotic Cells (%) [10]: 52%
Population Pyknosed Nuclei (%) [10]: 6%
Population Tubulin-Different-Phenotype (%) [10]: 14%
Total Cell Count [10]: 639
Population Apoptotic (%) [11]: 86%
Population Fragmented Nuclei (%) [11]: 51%
Population Healthy Nuclei (%) [11]: 17%
Population Hoechst High Intensity Objects (%) [11]: 41%
Population Membrane Permeable-Phenotype (%) [11]: 0%
Population Mitochondria Different-Phenotype (%) [11]: 97%
Population Mitotic Cells (%) [11]: 13%
Population Normal (%) [11]: 59%
Population Pyknosed Nuclei (%) [11]: 30%
Population Tubulin-Different-Phenotype (%) [11]: 95%
Total Cell Count [11]: 400
Population Apoptotic (%) [12]: 84%
Population Fragmented Nuclei (%) [12]: 47%
Population Healthy Nuclei (%) [12]: 22%
Population Hoechst High Intensity Objects (%) [12]: 49%
Population Mitochondria Different-Phenotype (%) [12]: 96%
Population Mitotic Cells (%) [12]: 15%
Population Normal (%) [12]: 50%
Population Tubulin-Different-Phenotype (%) [12]: 96%
Total Cell Count [12]: 298
